Test results: ChEMBL document CHEMBL3526129, “Species differences in tissue distribution and enzyme activities of arylacetamide deacetylase in human, rat, and mouse” (Drug Metab Dispos, 2012)

Columns and labels:
[1] = Intrinsic clearance in rat lung microsome at 0.025 to 0.75 mM; type: ADME; conditions: lung microsomes
Method in brief: (§1)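 Flutamide hydrolysis to FLU-1 in 100 mM potassium phosphate (pH 7.4) with 0.4 mg/ml microsomal protein. Flutamide was 0.025–0.75 mM, or 0.005–0.75 mM for human jejunum. Rodent microsomes were pooled from 3 male SD rats or 5 male C57BL/6J mice. CLint is Vmax/Km, or the initial slope when Km was high; for Hill fits, CLmax. Triplicate determinations.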

[2] = target: T1, Arylacetamide deacetylase (Mus musculus, UniProt Q99PG0); assay: Activity of AADAC in mouse lung microsome; type: ADME; conditions: microsomes
T1 sequence (Q99PG0 whole entry): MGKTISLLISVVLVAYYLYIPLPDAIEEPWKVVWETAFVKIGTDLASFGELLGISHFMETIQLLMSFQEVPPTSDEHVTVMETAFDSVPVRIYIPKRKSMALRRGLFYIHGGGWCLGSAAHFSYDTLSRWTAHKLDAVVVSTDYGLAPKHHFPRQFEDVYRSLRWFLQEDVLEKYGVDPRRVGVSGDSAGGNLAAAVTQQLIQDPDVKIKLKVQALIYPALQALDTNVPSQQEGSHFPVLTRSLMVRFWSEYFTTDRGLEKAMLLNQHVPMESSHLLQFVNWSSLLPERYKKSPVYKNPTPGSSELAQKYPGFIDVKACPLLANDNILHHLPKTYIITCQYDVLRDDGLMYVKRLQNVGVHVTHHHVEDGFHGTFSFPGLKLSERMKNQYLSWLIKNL
Method in brief: (§2)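 Hydrolase activity of tissue microsomes in 0.2 ml mixtures of 100 mM potassium phosphate (pH 7.4). Microsomal protein: 0.4 mg/ml for flutamide (0.025–0.75 mM) and phenacetin (0.05–4 mM); 0.5 mg/ml for rifampicin (0.005–1 mM). Products measured were FLU-1, p-phenetidine and 25-deacetylrifampicin, within linear ranges. Three independent experiments.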

[3] = target: T2, Arylacetamide deacetylase (Homo sapiens, UniProt P22760); assay: Activity of AADAC in human jejunum microsome; type: ADME; conditions: microsomes; method in brief: as §2
T2 sequence (P22760 whole entry): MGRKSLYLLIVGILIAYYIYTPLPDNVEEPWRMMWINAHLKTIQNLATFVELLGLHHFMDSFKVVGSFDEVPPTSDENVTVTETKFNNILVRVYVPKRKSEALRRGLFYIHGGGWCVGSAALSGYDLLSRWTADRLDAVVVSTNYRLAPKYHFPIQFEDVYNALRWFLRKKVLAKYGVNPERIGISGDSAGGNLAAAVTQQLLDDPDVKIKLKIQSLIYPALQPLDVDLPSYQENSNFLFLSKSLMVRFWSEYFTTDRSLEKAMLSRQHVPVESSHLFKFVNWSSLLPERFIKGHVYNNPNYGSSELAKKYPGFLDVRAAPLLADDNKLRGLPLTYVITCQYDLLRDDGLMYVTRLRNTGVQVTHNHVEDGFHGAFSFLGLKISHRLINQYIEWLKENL

[4] = Intrinsic clearance in mouse jejunum microsome at 0.005 to 0.75 mM; type: ADME; conditions: jejunum microsomes
[5] = Intrinsic clearance in human kidney microsome at 0.025 to 0.75 mM; type: ADME; conditions: kidney microsomes; method in brief: as §1
[6] = Intrinsic clearance in human Liver microsome at 0.025 to 0.75 mM; type: ADME; conditions: liver microsomes, read-out: CLH; method in brief: as §1
[7] = Intrinsic clearance in mouse kidney microsome at 0.025 to 0.75 mM; type: ADME; conditions: kidney microsomes; method in brief: as §1
[8] = Intrinsic clearance in rat kidney microsome at 0.025 to 0.75 mM; type: ADME; conditions: kidney microsomes; method in brief: as §1
[9] = target: T2, Arylacetamide deacetylase; assay: Inhibition of AADAC in human kidney microsome
Method in brief: (§3)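 Flutamide hydrolysis to FLU-1 by pooled human jejunum (n = 10) or single-donor human renal microsomes at 0.4 mg/ml in 100 mM potassium phosphate (pH 7.4). Flutamide was 0.005–0.75 mM (jejunum) or 0.025–0.75 mM (kidney). Kinetics were fitted to the substrate inhibition equation, combined with Michaelis-Menten for jejunum. Triplicate determinations.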

[10] = target: T2, Arylacetamide deacetylase; assay: Activity of AADAC in human liver microsome; type: ADME; conditions: microsomes; method in brief: as §2
[11] = Intrinsic clearance in mouse Liver microsome at 0.025 to 0.75 mM; type: ADME; conditions: liver microsomes, read-out: CLH; method in brief: as §1
[12] = target: T2, Arylacetamide deacetylase; assay: Inhibition of AADAC in human jejunum microsome; method in brief: as §3
[13] = Intrinsic clearance in human jejunum microsome at 0.005 to 0.75 mM; type: ADME; conditions: jejunum microsomes; method in brief: as §1
[14] = Intrinsic clearance in rat jejunum microsome at 0.005 to 0.75 mM; type: ADME; conditions: jejunum microsomes
[15] = target: T2, Arylacetamide deacetylase; assay: Activity of AADAC in human kidney microsome; type: ADME; conditions: microsomes; method in brief: as §2
[16] = Intrinsic clearance in rat Liver microsome at 0.025 to 0.75 mM; type: ADME; conditions: liver microsomes, read-out: CLH; method in brief: as §1
[17] = Intrinsic clearance in mouse Liver microsome at 0.05 to 4 mM; type: ADME; conditions: liver microsomes, read-out: CLH
Method in brief: (§4)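 Phenacetin hydrolysis by tissue microsomes: 0.05–4 mM phenacetin with 0.4 mg/ml microsomal protein in 100 mM potassium phosphate (pH 7.4). p-Phenetidine formation was read within its linear time range. CLint was Vmax/Km, or the initial slope of velocity vs substrate when Km was high. Triplicate determinations. Human liver pooled (n=50), jejunum pooled (n=10), kidney and lung single donors.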

[18] = Intrinsic clearance in mouse kidney microsome at 0.05 to 4 mM; type: ADME; conditions: kidney microsomes; method in brief: as §4
[19] = Intrinsic clearance in rat lung microsome at 0.05 to 4 mM; type: ADME; conditions: lung microsomes
[20] = target: T3, Arylacetamide deacetylase (Rattus norvegicus, UniProt Q9QZH8); assay: Ratio Vmax to Km in rat recombinant AADAC; type: ADME
T3 sequence (Q9QZH8 whole entry): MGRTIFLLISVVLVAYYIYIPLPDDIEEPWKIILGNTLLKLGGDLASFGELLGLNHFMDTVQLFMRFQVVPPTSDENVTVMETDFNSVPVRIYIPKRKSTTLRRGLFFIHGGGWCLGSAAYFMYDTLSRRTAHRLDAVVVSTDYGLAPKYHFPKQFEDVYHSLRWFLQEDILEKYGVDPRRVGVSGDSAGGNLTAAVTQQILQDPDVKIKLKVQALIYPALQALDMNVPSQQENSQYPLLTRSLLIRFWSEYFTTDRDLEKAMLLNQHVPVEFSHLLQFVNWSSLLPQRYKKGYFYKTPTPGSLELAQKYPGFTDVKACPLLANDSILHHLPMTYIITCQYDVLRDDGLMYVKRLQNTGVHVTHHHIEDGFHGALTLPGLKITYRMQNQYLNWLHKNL

[21] = Intrinsic clearance in rat Liver microsome at 0.05 to 4 mM; type: ADME; conditions: liver microsomes, read-out: CLH; method in brief: as §4
Liver microsome = assay: Intrinsic clearance in human Liver microsome at 0.05 to 4 mM; type: ADME; conditions: microsomes, 4000 µM; method in brief: as §4
[22] = target: T2, Arylacetamide deacetylase; assay: Ratio Vmax to Km in human recombinant AADAC; type: ADME
[23] = Intrinsic clearance in rat jejunum microsome at 0.05 to 4 mM; type: ADME; conditions: jejunum microsomes
[24] = Intrinsic clearance in human kidney microsome at 0.05 to 4 mM; type: ADME; conditions: microsomes, 4000 µM; method in brief: as §4
[25] = Intrinsic clearance in mouse jejunum microsome at 0.05 to 4 mM; type: ADME; conditions: jejunum microsomes
[26] = Intrinsic clearance in rat kidney microsome at 0.05 to 4 mM; type: ADME; conditions: kidney microsomes; method in brief: as §4
[27] = Intrinsic clearance in human jejunum microsome at 0.05 to 4 mM; type: ADME; conditions: jejunum microsomes; method in brief: as §4
[28] = target: T1, Arylacetamide deacetylase; assay: Ratio Vmax to Km in mouse recombinant AADAC; type: ADME
[29] = Intrinsic clearance in human lung microsome at 0.05 to 4 mM; type: ADME; conditions: microsomes, 4000 µM; method in brief: as §4
[30] = Intrinsic clearance in mouse Liver microsome at 0.05 to 1 mM; type: ADME; conditions: liver microsomes, read-out: CLH
[31] = Intrinsic clearance in human jejunum microsome at 0.05 to 1 mM; type: ADME; conditions: jejunum microsomes
[32] = target: T2, Arylacetamide deacetylase; assay: Inhibition of human recombinant AADAC
[33] = Intrinsic clearance in human Liver microsome at 0.05 to 1 mM; type: ADME; conditions: liver microsomes, read-out: CLH
[34] = target: T2, Arylacetamide deacetylase; assay: Inhibition of AADAC in human liver microsome

With `CC(C)C(=O)Nc1ccc([N+](=O)[O-])c(C(F)(F)F)c1` [FLUTAMIDE] the microsomal CLint at up to 750 µM [1] was 0.1 µL/min/mg, the Vmax [2] was 0 nmol/min/mg and the S50 [3] was 0.2 mM. For the same compound, the microsomal CLint at up to 750 µM [4] was 0.2 µL/min/mg, the microsomal CLint at up to 750 µM [5] was 1.2 µL/min/mg and the microsomal CLint at up to 750 µM [6] was 1.8 µL/min/mg. It also gave a microsomal CLint at up to 750 µM [7] of 0.6 µL/min/mg, a microsomal CLint at up to 750 µM [8] of 0.2 µL/min/mg and a Ki [9] of 0.6 µM. The Vmax [10] was 1.9 nmol/min/mg, the microsomal CLint at up to 750 µM [11] was 1.2 µL/min/mg and the Ki [12] was 14 µM. The microsomal CLint at up to 750 µM [13] was 12.9 µL/min/mg, the microsomal CLint at up to 750 µM [14] was 0.2 µL/min/mg and the S50 [15] was 2.1 mM. For the same compound, the microsomal CLint at up to 750 µM [16] was 1.4 µL/min/mg.
Compound `CCOc1ccc(NC(C)=O)cc1` [PHENACETIN] has a microsomal CLint at up to 4000 µM [17] of 1.3 µL/min/mg, a microsomal CLint at up to 4000 µM [18] of 0.4 µL/min/mg and a microsomal CLint at up to 4000 µM [19] of 0.1 µL/min/mg. It also gave a Vmax/Km [20] of 2.2 uL/min/U, a microsomal CLint at up to 4000 µM [21] of 0.2 µL/min/mg and a CLH (Liver microsome) of 1.1 µL/min/mg. The Vmax/Km [22] was 3.5 uL/min/U, the microsomal CLint at up to 4000 µM [23] was 0.1 µL/min/mg and the CL [24] was 0.2 µL/min/mg. It also gave a microsomal CLint at up to 4000 µM [25] of 0.1 µL/min/mg, a microsomal CLint at up to 4000 µM [26] of 0.1 µL/min/mg and a microsomal CLint at up to 4000 µM [27] of 4 µL/min/mg. It also gave a Vmax/Km [28] of 5.7 uL/min/U and a CL [29] of 0.4 µL/min/mg.
`CO[C@H]1/C=C/O[C@@]2(C)Oc3c(C)c(O)c4c(O)c(c(/C=N/N5CCN(C)CC5)c(O)c4c3C2=O)NC(=O)/C(C)=C\C=C\[C@H](C)[C@H](O)[C@@H](C)[C@@H](O)[C@@H](C)[C@H](OC(C)=O)[C@@H]1C` [RIFAMPIN] gave a microsomal CLint at up to 1000 µM [30] of 0.2 µL/min/mg, a microsomal CLint at up to 1000 µM [31] of 0.7 µL/min/mg and a Ki [32] of 300 µM. It also gave a microsomal CLint at up to 1000 µM [33] of 0.7 µL/min/mg, a Ki [34] of 200 µM and a Ki [12] of 700 µM.
